Data set [1] is described as follows: Clearance in mouse at 1 mg/kg, iv. On the set-up: dose 1 mg/kg, route intravenous. As to conditions: in vivo. Type of data set: ADME, organism-based. The gist of the method: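 Mice given 1 mg/kg intravenously; clearance determined.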
A short description of data set [2]: Clearance in mouse liver microsomes at 0.5 uM. Type of data set: ADME, Microsome. The gist of the method: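 Clearance determined in mouse liver microsomes with compound at 0.5 µM.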
On the technique in general: Microsomes from liver hold many membrane-bound enzymes, among them those of drug oxidation.

Data set [3] concerns the target T1, C-X-C chemokine receptor type 3 (Homo sapiens, UniProt P49682).
T1 sequence (P49682 whole entry): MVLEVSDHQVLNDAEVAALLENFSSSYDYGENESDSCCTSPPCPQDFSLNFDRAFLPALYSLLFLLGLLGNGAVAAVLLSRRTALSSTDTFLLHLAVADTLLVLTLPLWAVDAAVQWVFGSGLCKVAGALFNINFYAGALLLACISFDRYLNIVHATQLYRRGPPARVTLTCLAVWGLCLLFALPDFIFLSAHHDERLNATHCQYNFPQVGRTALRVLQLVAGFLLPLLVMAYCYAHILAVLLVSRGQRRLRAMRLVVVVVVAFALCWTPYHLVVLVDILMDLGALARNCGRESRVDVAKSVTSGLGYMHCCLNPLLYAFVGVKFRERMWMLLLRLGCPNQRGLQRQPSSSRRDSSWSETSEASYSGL
Description: Antagonist activity at human CXCR3 expressed in CHO cells by [35S]GTP-gamma-S binding assay. Type of data set: functional, cell-based. In general terms: Binding of GTPγS marks nucleotide exchange on a G protein.

The nature of data set [4]: Distribution coefficient, log D of the compound. Type of data set: physicochemical. The conditions noted are these: octanol/water.
A short description of data set [5]: Aqueous solubility at pH 6.5. The class given is physicochemical.
Data set [6] has as its target T2, C-X-C chemokine receptor type 3 (Homo sapiens) (UniProt P49682).
T2 sequence (whole entry): T1 sequence (P49682 whole entry)
Nature of the data set: Antagonist activity at human CXCR3 expressed in CHO cells by [35S]GTP-gamma-S binding assay at 10 uM. The class given is functional, cell-based.

The target in data set [7] is T3, C-X-C chemokine receptor type 3 (Mus musculus, UniProt O88410).
T3 sequence (O88410 whole entry): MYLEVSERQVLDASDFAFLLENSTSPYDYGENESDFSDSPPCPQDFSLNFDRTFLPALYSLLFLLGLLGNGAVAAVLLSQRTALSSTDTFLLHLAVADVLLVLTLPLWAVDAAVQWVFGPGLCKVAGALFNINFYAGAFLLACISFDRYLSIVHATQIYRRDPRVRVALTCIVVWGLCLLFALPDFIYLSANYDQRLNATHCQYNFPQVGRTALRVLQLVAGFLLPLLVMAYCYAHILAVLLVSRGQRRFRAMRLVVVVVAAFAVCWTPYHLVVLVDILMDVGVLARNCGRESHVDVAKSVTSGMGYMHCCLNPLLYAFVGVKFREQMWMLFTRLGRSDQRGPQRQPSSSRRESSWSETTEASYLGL
Nature of the data set: Antagonist activity at mouse CXCR3 by [35S]GTP-gamma-S binding assay. Type of data set: functional.

A further data set has as its target Cytochrome P450 2D6 (Homo sapiens, UniProt P10635). Nature of the data set: Inhibition at human CYP2D6. The class given is ADME.

≈ marks a conversion by molar mass, not a printed value.

Cytochrome P450 2D6, sequence (P10635 whole entry): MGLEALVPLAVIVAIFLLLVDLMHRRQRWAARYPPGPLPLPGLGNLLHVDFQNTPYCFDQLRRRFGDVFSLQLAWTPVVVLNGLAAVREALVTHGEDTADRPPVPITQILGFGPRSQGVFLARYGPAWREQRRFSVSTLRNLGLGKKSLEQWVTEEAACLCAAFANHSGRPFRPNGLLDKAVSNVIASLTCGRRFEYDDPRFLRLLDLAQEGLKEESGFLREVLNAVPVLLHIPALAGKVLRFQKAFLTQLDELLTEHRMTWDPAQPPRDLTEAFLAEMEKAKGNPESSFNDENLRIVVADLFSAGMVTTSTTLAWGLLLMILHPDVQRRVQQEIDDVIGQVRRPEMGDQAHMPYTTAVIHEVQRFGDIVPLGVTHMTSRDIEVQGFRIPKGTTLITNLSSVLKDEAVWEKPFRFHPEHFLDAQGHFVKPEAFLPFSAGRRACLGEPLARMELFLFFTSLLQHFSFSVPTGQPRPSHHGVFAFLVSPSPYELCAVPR

Turning to `CC1(C)[C@H]2CC=C(C[N+]3(C)CCC(NC(=O)Nc4cc(F)cc(C(F)(F)F)c4)CC3)[C@@H]1C2.[I-]` (stereo not given in full), the clearance (as a rule, the rate of elimination divided by the concentration) in data set [1] was found to be 34.5 mL/min/kg. Besides, the microsomal CLint (as a rule, a measure of how fast metabolising enzymes remove a compound, apart from limits set by blood flow) at 0.5 µM in data set [2] came to 66 µL/min/mg. For the same compound, the Ki (usually the dissociation constant of the complex between target and ligand, obtained from inhibition or displacement) in data set [3] was 28 nM. In addition, the logD (commonly lipophilicity at a set pH, counting ionised and neutral species) in data set [4] is 2.35. The solubility (in general, the concentration that dissolves in the medium under given conditions) in data set [5] is 55 µg/mL. For the compound `CC1(C)[C@H]2CC=C(CN3CCC(NC(=O)Nc4ccc(-c5ccccc5Cl)s4)CC3)[C@@H]1C2`, the affinity in data set [3], expressed as Ki, was 46 nM.

In the case of `O=C(Nc1cccc(Cl)c1)NC1CCN(C/C2=C/CCCCCC2)CC1`, the Ki in data set [3] worked out at 201 nM. Compound `CC1(C)[C@H]2CC=C(CN3CCC(NC(=O)Nc4ccc(F)c(C(F)(F)F)c4)CC3)[C@@H]1C2` returned a Ki in data set [3] of 81 nM.

In the case of `CC1(C)[C@H]2CC=C(CN3CCC(NC(=O)Nc4ccccc4)CC3)[C@@H]1C2`, the Ki in data set [3] was 2000 nM. Compared with the last compound, the Ki is about 25-fold higher. On to `CC(=O)c1cccc(NC(=O)NC2CCN(CC3=CC[C@H]4C[C@@H]3C4(C)C)CC2)c1`, for which the Ki in data set [3] is 258 nM. The same measure, in the same setting: as for `CC1(C)[C@H]2CC=C(CN3CCC(NC(=O)Nc4cncc(-c5ccsc5)c4)CC3)[C@@H]1C2`, the figure is 107 nM; as for `CC1(C)[C@H]2CC=C(CN3CCC(NC(=O)Nc4ccc(-c5ccccc5)s4)CC3)[C@@H]1C2`, 191 nM. Same read-out and setting: the figure for `O=C(Nc1ccc2ccccc2c1)NC1CCN(CCc2ccccc2)CC1` is 1300 nM; for `COc1cccc(NC(=O)NC2CCN(CC3=CC[C@H]4C[C@@H]3C4(C)C)CC2)c1` it is 429 nM; for `COc1cccc(-c2ccc(NC(=O)NC3CCN(CC4=CC[C@H]5C[C@@H]4C5(C)C)CC3)s2)c1` it is 29 nM. Regarding `O=C(Nc1ccc2ccccc2c1)NC1CCN(CCCc2ccccc2)CC1`, in data set [3], the Ki stood at 2200 nM. `CC1(C)[C@H]2CC=C(CN3CCC(NC(=O)Nc4cc(C(F)(F)F)cc(C(F)(F)F)c4)CC3)[C@@H]1C2` gave a Ki in data set [3] of 73 nM.

`O=C(Nc1cccc(OC(F)(F)F)c1)NC1CCN(C/C2=C/CCCCCC2)CC1` registered a Ki in data set [3] of 104 nM. With `O=C(Nc1ccc(-c2ccccc2)s1)NC1CCN(C/C2=C/CCCCCC2)CC1`, the Ki in data set [3] turned out to be 108 nM. In turn, `CC1(C)[C@H]2CC=C(CN3CCC(NC(=O)Nc4cncc(Br)c4)CC3)[C@@H]1C2` came in with a Ki in data set [3] of 171 nM. `O=C(Nc1ccc2ccccc2c1)NC1CCN(CC23C=CC(CC2)C3)CC1` (stereo not given): the Intrinsic activity in data set [6] was less than 50%. `COC(=O)c1cccc(NC(=O)NC2CCN(C/C3=C/CCCCCC3)CC2)c1` had a Ki in data set [3] of 660 nM. The same measure, in the same setting: as for `CC1(C)[C@H]2CC=C(CN3CCC(NC(=O)Nc4cccc(OC(F)(F)F)c4)CC3)[C@@H]1C2`, the figure is 31 nM. Turning to `CC1(C)[C@H]2CC=C(CN3CCC(NC(=O)Nc4cccc(OC5CCOC5)c4)CC3)[C@@H]1C2` (stereo not given in full), the clearance in data set [1] was 222 mL/min/kg. In addition, the microsomal CLint at 0.5 µM in data set [2] was 287 µL/min/mg. In addition, in data set [3], affinity was put at a Ki of 141 nM. Further, the logD in data set [4] came out at 3.87. This compound also yielded a solubility in data set [5] of 927 µg/mL (≈ 2110 µM). With `CC1(C)[C@H]2CC=C(CN3CCC(NC(=O)Nc4cc(C(F)(F)F)ccc4F)CC3)[C@@H]1C2`, in data set [3], the Ki amounted to 229 nM. In the case of `CC1(C)[C@H]2CC=C(CN3CCC(NC(=O)Nc4ccc(OC(F)(F)F)cc4)CC3)[C@@H]1C2`, the Ki in data set [3] stood at 175 nM. The same measure, in the same setting: as for `CC1(C)[C@H]2CC=C(CN3CCC(NC(=O)Nc4cc(F)cc(F)c4)CC3)[C@@H]1C2`, the figure is 171 nM. In the case of `CC1(C)[C@H]2CC=C(CN3CCC(NC(=O)Nc4cc(F)cc(OC5CCOC5)c4)CC3)[C@@H]1C2` (stereo not given in full), the microsomal CLint at 0.5 µM in data set [2] amounted to 97 µL/min/mg. The Ki in data set [3] is 83 nM. Besides, the logD in data set [4] worked out at 3. The compound further came in with a solubility in data set [5] of 874 µg/mL (≈ 1910 µM). `O=C(Nc1cc(F)cc(C(F)(F)F)c1)NC1CCN(C/C2=C/CCCCCC2)CC1` showed a Ki in data set [3] of 47 nM. Same read-out and setting: as for `O=C(Nc1cccc(C(F)(F)F)c1)NC1CCN(C/C2=C/CCCCCC2)CC1`, the figure is 88 nM; as for `O=C(Nc1cc(C(F)(F)F)cc(C(F)(F)F)c1)NC1CCN(C/C2=C/CCCCCC2)CC1`, 36 nM.

In the case of `O=C(Nc1ccc2ccccc2c1)NC1CCN(C/C2=C/CCCCCC2)CC1`, the Ki was 400 nM in data set [7], 600 nM at Cytochrome P450 2D6 and 110 nM in data set [3]. The compound further showed a logD in data set [4] of 4.95. The concentration in solution in data set [5] (solubility) was 1 µg/mL (≈ 2.55 µM). Regarding `O=C(Nc1cc(Cl)cc(Cl)c1)NC1CCN(C/C2=C/CCCCCC2)CC1`, in data set [3], the Ki turned out to be 41 nM. In data set [6], `O=C(Nc1ccsc1)NC1CCN(C/C2=C/CCCCCC2)CC1` had an Intrinsic activity of less than 50%.

`CC1(C)[C@H]2CC=C(CN3CCC(NC(=O)Nc4cccc(OC5CCOCC5)c4)CC3)[C@@H]1C2` had a Ki in data set [3] of 191 nM. Compound `CC1(C)[C@H]2CC=C(CN3CCC(NC(=O)Nc4cccc(CN5CCOCC5)c4)CC3)[C@@H]1C2` returned an Intrinsic activity in data set [6] of less than 50%. In data set [1], `CC1(C)[C@H]2CC=C(CN3CCC(NC(=O)Nc4cncc(-c5cccs5)c4)CC3)[C@@H]1C2` registered a clearance of 112 mL/min/kg. Also, the microsomal CLint at 0.5 µM in data set [2] is 324 µL/min/mg. Moreover, the Ki in data set [3] worked out at 70 nM. Also, in data set [4], the logD is 3.47. The compound also came in with a solubility in data set [5] of 4 µg/mL (≈ 9.16 µM). In turn, `N#Cc1ccc(NC(=O)NC2CCN(C/C3=C/CCCCCC3)CC2)cc1` returned an Intrinsic activity in data set [6] of less than 50%. With `CC1(C)[C@H]2CC=C(CN3CCC(NC(=O)Nc4cccc(C(=O)O)c4)CC3)[C@@H]1C2`, the Intrinsic activity in data set [6] is less than 50%. As to `O=C(Nc1cc(Cl)nc(Cl)c1)NC1CCN(C/C2=C/CCCCCC2)CC1`, in data set [3], the Ki was found to be 3400 nM. The same measure, in the same setting: as for `CC(C)(C)c1ccc(NC(=O)NC2CCN(C/C3=C/CCCCCC3)CC2)cc1`, the figure is 1040 nM. Still for that read-out and setting: the figure for `CC1(C)[C@H]2CC=C(CN3CCC(NC(=O)Nc4ccc(-c5ccc(C(F)(F)F)cc5)s4)CC3)[C@@H]1C2` is 39 nM.

In the case of `CC(=O)c1cccc(NC(=O)NC2CCN(C/C3=C/CCCCCC3)CC2)c1`, affinity in data set [3] was put at a Ki of 637 nM. On to `COC(=O)c1cccc(NC(=O)NC2CCN(CC3=CC[C@H]4C[C@@H]3C4(C)C)CC2)c1`, for which the Ki in data set [3] is 376 nM. Turning to `O=C(Nc1cccc2ccccc12)NC1CCN(C/C2=C/CCCCCC2)CC1`, the Intrinsic activity in data set [6] was less than 50%. Still for that read-out and setting: as for `N#Cc1cccc(NC(=O)NC2CCN(C/C3=C/CCCCCC3)CC2)c1`, the figure is less than 50%. As to `CC1(C)C2CC=C(CCN3CCC(NC(=O)Nc4ccc5ccccc5c4)CC3)C1C2` (stereo not given), the affinity in data set [3], expressed as Ki, was 290 nM. On the same count and under the same terms, the figure for `O=C(Nc1ccc(Oc2ccccc2)cc1)NC1CCN(C/C2=C/CCCCCC2)CC1` is 306 nM; for `CC1(C)[C@H]2CC=C(CN3CCC(NC(=O)Nc4cc(F)cc(C(F)(F)F)c4)CC3)[C@@H]1C2` it is 16 nM.

As for `CC1(C)[C@H]2CC=C(CN3CCC(NC(=O)Nc4cccc(CO)c4)CC3)[C@@H]1C2`, in data set [6], the Intrinsic activity is less than 50%.
